Shown are actives, neighbours in structure and some others; about 2.2% of the full set was active somewhere.
HCV NS3 hel inh: inhibitors of HCV NS3 helicase, primary screen, biochemical, Cy5 molecular beacon fluorescence. Hepatitis C virus NS3 helicase. NS3 helicase DNA unwinding. inhibition, % at 10.9 µM. 290,000 tested, 0.56% active;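 active means inhibition above the mean of all tested compounds plus 3 SD, set per campaign, cut at about 35% in these data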;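 further: 0% = DMSO wells and 100% = thioflavine S control wells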
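Control set: DMSO versus 110 µM thioflavine S; Material: NS3 helicase fragment of HCV; Measured by: Cy5 fluorescence at 0 and 60 min, beacon hairpin quenching; Read-out basis: percent inhibition from t60/t0 fluorescence ratio; Times: reaction time 60 min, 25 °C; Repeats: single replicate; Compound dosing: single dose, 10.9 µM nominal final, DMSO 0.8% final.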
DNA FID counter: compounds displacing fluorescent DNA intercalator, primary screen, artefact control for HCV NS3 helicase inhibitor project, biochemical, FID fluorescence; DNA fluorescent intercalator displacement; 290,000 tested, 0.17% active; inhibition, % at 7.9 µM; AID 1845, 2009; in the data active means inhibition above about 37%;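 further: 0% = vehicle and 100% = reference compound; higher means more ethidium bromide displaced from hairpin DNA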
GPR7 antag: GPR7 receptor antagonists, primary screen, cell-based, fluorescence, single concentration. inhibition, % at 4.4 µM. GPR7-expressing cells, fluorescence antagonist assay. 290,000 tested, 1.1% active; in the data active means inhibition above about 16%, passing the limit was not always enough;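 further: cells stimulated with the agonist NPW; 0% = agonist with vehicle and 100% = vehicle without agonist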
DAGLB inh: DAGLB lipase inhibitors, primary screen, biochemical, fluorescence, HTS; HEK293T DAGLB membrane lysate, EnzChek fluorogenic substrate; inhibition, % at 5.17 µM; 340,000 tested, 0.059% active; AID 504411, 2011; in the data active means inhibition above about 34%;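 further: 0% = enzyme with vehicle and 100% = wells lacking enzyme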
HCV core dimer: inhibitors of HCV core protein dimerization, primary screen, biochemical, TR-FRET, high-throughput. TR-FRET GST/Flag-core106 dimerization, 1536-well. inhibition, % at 5 µM. 300,000 tested, 0.33% active;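 active means inhibition above the mean of all tested compounds plus 3 SD, set per screening campaign, cut at about 45% in these data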
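Assay system: tagged HCV core106 pair (GST and Flag); medium: KF-containing HEPES buffer, pH 7.45, DTT, CHAPS, BSA; also added: Eu donor and XL665 acceptor anti-tag antibodies; dosing: 5 µM single dose; timing: compound-protein-antibody incubation 4 h at 22.5 °C; signal: TR-FRET 671 and 617 nm emission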
GRK2 aptamer HTS: compounds blocking aptamer binding on GRK2 – biochemical, human GRK2, bead flow cytometry, HTS, primary screen; AID 488847, 2010; Beta-adrenergic receptor kinase 1 (Homo sapiens), P25098; FAM-aptamer displacement from GRK2; 330,000 tested, 0.59% active; inhibition of aptamer binding, % at 10 µM;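 active means inhibition of aptamer binding above 40%, roughly 3 SD of noise, on plates passing a quality check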;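 further: median bead fluorescence of bound FAM aptamer so fluorescent compounds give negative values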
Target sequence (P25098 whole entry, looked up): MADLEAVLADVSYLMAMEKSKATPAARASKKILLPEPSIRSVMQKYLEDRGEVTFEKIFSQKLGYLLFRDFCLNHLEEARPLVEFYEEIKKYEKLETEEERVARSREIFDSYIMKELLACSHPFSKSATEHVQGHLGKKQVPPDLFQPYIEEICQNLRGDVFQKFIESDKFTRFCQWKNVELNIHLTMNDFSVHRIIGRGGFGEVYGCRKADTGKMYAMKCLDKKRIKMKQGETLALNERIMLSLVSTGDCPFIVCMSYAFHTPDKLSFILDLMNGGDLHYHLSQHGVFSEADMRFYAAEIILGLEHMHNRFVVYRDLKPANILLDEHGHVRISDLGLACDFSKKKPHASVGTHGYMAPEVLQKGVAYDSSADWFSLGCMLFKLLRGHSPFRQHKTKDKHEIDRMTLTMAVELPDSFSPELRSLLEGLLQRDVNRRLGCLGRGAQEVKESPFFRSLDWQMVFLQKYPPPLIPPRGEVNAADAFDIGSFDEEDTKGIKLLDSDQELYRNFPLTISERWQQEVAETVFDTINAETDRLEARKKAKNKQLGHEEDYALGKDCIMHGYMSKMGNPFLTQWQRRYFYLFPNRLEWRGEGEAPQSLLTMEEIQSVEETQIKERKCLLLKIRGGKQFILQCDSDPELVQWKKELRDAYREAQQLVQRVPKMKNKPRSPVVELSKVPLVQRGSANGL
GPR7 antag conf: GPR7 receptor antagonists, confirmation, cell-based, fluorescence, single concentration; shares compounds with GPR7 antag; GPR7-expressing cells, calcium fluorescence antagonist mode; inhibition, % at 4.4 µM; 2,400 tested, 52% active; AID 1952, 2009; in the data active means inhibition above about 24%;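 further: stimulated with the GPR7 agonist NPW; 0% = agonist plus vehicle and 100% = vehicle alone without agonist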
MCHR1 antagonist: MCHR1 antagonists in cells, counter-screen for GPR7 antagonist project, cell-based, fluorescence, human. shares compounds with GPR7 antag. MCHR1-expressing cells, fluorescence antagonist assay. inhibition, % at 4.4 µM. 2,400 tested, 62% active; in the data active means inhibition above about 22%;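 further: 0% = vehicle with agonist and 100% = vehicle without agonist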
* hit, by the source's call; nt = not tested or not shown.

SMILES | HCV NS3 hel inh | DNA FID counter | GPR7 antag | DAGLB inh | HCV core dimer | GRK2 aptamer HTS | GPR7 antag conf | MCHR1 antagonist
COc1ccc(CC(=O)O/N=C(\N)c2ccccn2)cc1OC | 17.9 | -11.1 | 24.1* | 3.0 | nt | 0.0 | -2.2 | 5.4
CCNC(=S)N/N=C/c1cn(Cc2ccccc2F)c2ccccc12 | -3.7 | -2.6 | 4.5 | 4.6 | 10.3 | 0.0 | nt | nt
Cc1ccc(C(=O)N2CCCCC2C(=O)O)cc1S(=O)(=O)N1CCCCC1 (stereo unspecified) | nt | nt | nt | 0.9 | nt | 0.0 | nt | nt
COc1ccc(NC2CC(=O)N(C(C)C)C2=O)cc1 (stereo unspecified) | 10.7 | -4.7 | 23.6* | 2.1 | -2.1 | 1.0 | -1.5 | 9.2
Cc1ccc(Cl)cc1N1CCN(C(=O)C2CCC(=O)N(C3CCCCCC3)C2)CC1 (stereo unspecified) | -16.5 | -38.1 | 25.9* | 3.2 | 1.6 | 0.0 | 36.6* | 55.3*
CCCC(c1nnnn1C1CCCCC1)N1CCN(C2CCCC2)CC1 (stereo unspecified) | -0.8 | -0.5 | 22.2* | -2.0 | -5.1 | 0.0 | 22.4 | 16.5
CC1CCCC(NC(=O)C2c3ccccc3C(=O)N2Cc2cccs2)C1C (stereo unspecified) | 2.8 | -27.6 | 39.7* | 0.2 | -6.4 | 2.0 | 27.8* | 24.1*
Cc1ccc2nc3c(cc(S(=O)(=O)c4ccccc4)c(=N)n3Cc3ccco3)c(=O)n2c1 | 22.0 | -1.0 | -10.4 | 5.3 | 13.4 | 4.0 | nt | nt
COCc1cc(C)nc(SCc2ccc([N+](=O)[O-])cc2)c1C#N | 14.5 | -5.0 | 29.3* | -6.8 | 7.8 | 4.0 | 9.3 | 13.4
COc1cc(CNCCN2CCOCC2)ccc1OCc1ccc(Cl)cc1 | -4.1 | 15.7 | 9.1 | 3.2 | -6.8 | 0.0 | nt | nt
CC1=CC(C)C(=O)N(CCN2CCOCC2)C(C)=C1 (stereo unspecified) | nt | nt | nt | -5.7 | nt | nt | nt | nt
CCN(CC(=O)Nc1cc(Cl)ccc1C)c1ncnc2sc(C)c(C)c12 | 10.6 | -8.6 | 22.8* | -6.0 | -0.2 | 4.0 | 10.7 | 44.5*
COc1ccc(N2Cc3cccc(C(=O)N4CCOCC4)c3C2=O)cc1 | 2.2 | -6.8 | -3.3 | -5.2 | -3.6 | 2.0 | nt | nt
COc1ccc(CSc2nnnn2-c2ccc(C(N)=O)cc2)cc1[N+](=O)[O-] | -7.6 | 3.6 | 36.1* | -2.4 | -11.2 | 0.0 | 6.6 | 38.9*
CN(C)CC(=O)Nc1cc(C(F)(F)F)ccc1Cl | 4.4 | 4.4 | -5.3 | -1.6 | -0.6 | 0.0 | nt | nt
Cc1ccc(C(O)(C(=O)NN(C(=O)c2ccccc2)c2ccccc2)c2ccc(C)cc2)cc1 | -5.8 | -18.4 | 35.8* | -6.3 | 2.9 | 3.0 | 39.5* | 22.9*
N#Cc1ccc(S(=O)(=O)N2CCCN(c3ccc(C(F)(F)F)cn3)CC2)cc1 | -13.9 | -19.9 | 24.2* | nt | -0.3 | 0.0 | 19.0 | 7.8
OC(CNCC1CCCO1)Cn1c2ccc(Cl)cc2c2cc(Cl)ccc21 (stereo unspecified) | -96.2 | 25.3 | 53.0* | -4.0 | -16.9 | 0.0 | 53.1* | 54.0*
C/C(=N\Nc1nc(C)cc(C)n1)c1ccc(N2CCOCC2)cc1 | 2.0 | 15.5 | 1.2 | -2.6 | -3.6 | 2.0 | nt | nt
CC(=O)c1ccc(N(CC(=O)NC2CCS(=O)(=O)C2)S(=O)(=O)c2ccc(Cl)cc2)cc1 (stereo unspecified) | nt | nt | nt | 1.0 | nt | 0.0 | nt | nt
COCCCn1c(C(=O)Nc2ccc3c(c2)OCO3)cc2c(=O)n3cccc(C)c3nc21 | nt | nt | nt | -3.0 | nt | nt | nt | nt
CCOC(=O)C(C)On1c(-c2ccccc2)nc2ccc([N+](=O)[O-])cc21 (stereo unspecified) | -6.5 | 4.5 | nt | -1.8 | 4.1 | 0.0 | nt | 10.4
COC(=O)[C@H](CCSC)NC(=O)Cn1cnc2c(OCc3ccccc3)ncnc21 | nt | nt | nt | -1.9 | nt | 0.0 | nt | nt
CCN(CC)c1ccc(S(=O)(=O)N2CCOCC2)cc1NC(=O)CN1CCN(Cc2ccccc2)CC1 | -9.6 | -0.2 | 4.0 | -3.5 | 6.3 | 1.0 | nt | nt
Cc1cccc(CNC(=O)CCc2nnc(C3CCCCC3)o2)c1 | 9.9 | -24.2 | -11.2 | -0.1 | 0.2 | 0.0 | nt | nt
SMILES | HCV NS3 hel inh | DNA FID counter | GPR7 antag | DAGLB inh | HCV core dimer | GRK2 aptamer HTS | GPR7 antag conf | MCHR1 antagonist
CNC(=O)C1C2C=CC3(O2)C1C(=O)N(C1CC1)C3C(=O)NCc1ccc(OC)cc1 (stereo unspecified) | -2.8 | 1.4 | 25.1* | -0.7 | -4.3 | 0.0 | -2.6 | -3.1
Cc1ccccc1CC1(CO)CCCN(C(=O)c2ccccc2N(C)C)C1 (stereo unspecified) | 1.1 | -32.6 | 30.8* | -5.4 | -0.7 | 2.0 | 36.1* | 30.7*
O=C(CCNS(=O)(=O)c1ccc(Br)s1)Nc1ccc(Cl)cc1 | -8.8 | 0.2 | 32.0* | -3.1 | 3.8 | 1.0 | 31.9* | 29.5*
Cc1ccc(NS(=O)(=O)c2ccc(C(=O)OCC(=O)Nc3cc(C)on3)cc2)cc1 | 1.2 | -3.9 | 26.0* | -2.7 | nt | nt | 38.4* | 52.1*
Cc1ccccc1OCC(O)CNC1CCC(NCC(O)COc2ccccc2C)CC1 (stereo unspecified) | -84.7 | 28.8 | 77.0* | 0.1 | -7.0 | 0.0 | 82.9* | 80.1*
O=C(COc1ccc(Cl)cc1)Nc1ccc2c(c1)C(=O)NC2=O | -0.1 | -0.3 | 32.6* | 1.1 | -2.3 | 3.0 | 23.8* | 26.8*
COC(=O)N(C)C[C@@H]1OCc2ccccc2-c2c(n(C)c3ccccc23)C(=O)N([C@H](C)CO)C[C@@H]1C | nt | nt | nt | 7.3 | nt | nt | nt | nt
CC1(C)COC(c2ccc3c(c2)OCO3)OC1 | nt | nt | nt | -0.2 | nt | nt | nt | nt
CCN1CCN(Cc2ccc(NC(=O)c3ccc(C)c(NC(=O)c4ccno4)c3)cc2C(F)(F)F)CC1 | nt | nt | nt | -2.3 | -11.0 | 0.0 | nt | nt
Cc1cc(C(=O)NNC(=O)c2ccc(F)cc2)c(C)s1 | nt | nt | nt | -1.8 | nt | 0.0 | nt | nt
Cc1cc(OCC(=O)Nc2ccncc2)ccc1Br | -5.2 | 5.2 | 23.1* | -0.4 | 0.6 | 0.0 | 36.3* | 49.9*
CN(C)N1C(N)=C(C#N)C(c2cccnc2)C2=C1CC(C)(C)CC2=O (stereo unspecified) | 6.7 | -0.3 | 22.4* | 0.8 | -6.8 | 1.0 | -17.6 | -11.1
COC(=O)c1c(NC(=O)CN2CCCC(C)C2)c2c(C)cccc2n1C (stereo unspecified) | 29.1 | 1.7 | 25.9* | -5.1 | 2.0 | 0.0 | 14.1 | 27.1*
